Screening results (PubChem)
INS promoter inh – TRM-6 insulin promoter activity inhibition. TRM-6 cells (human fetal islet line), insulin promoter-eGFP reporter, imaging; reporter expression induced with tamoxifen. inhibition, % at 2 µM. hit rate 0.9% among 130,000;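 active = inhibition above the mean plus 3 SD, with well images judged a real hit on visual review, cut at about 60% in these data, passing the limit was not always enough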
Insulin prom up – MIN6 insulin promoter up-regulation | MIN6 insulin promoter-GFP reporter, high-content imaging; hits give high values | z-score at 5 µM | hit rate 0.3% among 190,000;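 active = z-score above 3 at 5 µM with at least 500 cells counted in the well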
BB579 growth dn – reduces growth of yeast BB579 in restrictive medium; hit rate 0.51% among 140,000; inhibition, % at 10 µM; S. cerevisiae BB579 growth, OD615, 48 h; AID 804;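 active = inhibition above a set limit, 3 SD over the mean compound inhibition, cut at about 44% in these data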
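test system = yeast BB579 (DeaD) | buffer or medium = restrictive CSMM-D medium | doses = single compound dose of 10 µM, 0.25% DMSO final | times = 4 h preincubation and 48 h exposure at 30 °C | technique = culture absorbance at 615 nm | benchmarks = amphotericin B 10 µg/mL, positive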
Yeast life ext – extends the lifespan of yeast. S. cerevisiae growth with nicotinamide, OD615; deaD strain in restrictive glucose medium. inhibition of the nicotinamide effect, % at 10 µM. hit rate 0.68% among 130,000;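 active = inhibition above a set limit, placed 3 SD over the median of all compounds, cut at about 26% in these data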;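 note: 0% = nicotinamide-treated wells and 100% = cells grown without nicotinamide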
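assay system = DeaD-strain S. cerevisiae | buffer or medium = restrictive glucose medium | reagent = 1.5 mM nicotinamide | compound = 10 µM single point, 0.25% DMSO | incubation = 48 h compound exposure at 30 °C, humidified | signal = OD615 measurement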
RAM network inh – yeast RAM network inhibition; hit rate 1.8% among 190,000; inhibition, % at 50 µM; S. cerevisiae dse1pr::URA3 reporter, 5-FOA growth OD615, 2 d; analog-sensitive cbk1-as2 kinase mutant strain;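 active = inhibition above a set limit, 3 SD over mean compound inhibition, cut at about 8.4% in these data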;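 note: 0% = DMSO-only wells with no growth and 100% = 10 µM 1-NA-PP1 full growth; inhibition rescues growth on 5-FOA so higher OD means more RAM inhibition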
* = called active by the depositor; i = inactive; x = no result shown. Sampled rows, rich in hits. Any-hit rate of the full collection: about 3.1%.

SMILES	INS promoter inh	Insulin prom up	BB579 growth dn	Yeast life ext	RAM network inh
CCC(c1nc2ccccc2c(=O)n1CCCn1ccnc1)N1C(=O)c2ccccc2C1=O (configuration not stated)	22	0.23	-33	-12	0
NC(=O)c1nsc(C(=O)N(CC(=O)NC2CCCC2)Cc2ccc3c(c2)OCO3)c1N	x	0.25	x	x	0
Cc1ccc(C)c(CSCC(=O)NCc2cccs2)c1	-7	-0.71	x	x	0
CSc1ccccc1-c1nnc(-c2ccccc2)o1	-9	0.91	-62	-13	2
Cc1ccc(OC(=S)Nc2ccc(O)cc2)cc1	-328	x	84*	x	1
Cc1ccc(NC(=O)CCn2cccc2)cc1Cl	-27	3.2*	-34	-7	1
COc1ccc(CCN=C(N)Nc2nc(C)cc(C)n2)cc1	x	-2.3	x	x	3
Fc1ccc(/C=N/Nc2ncnc3nc[nH]c23)cc1F	60*	0.25	4	-4	-1
COc1ccccc1CN1C(=O)[C@@H]2C(CCC(N)=O)NC3(C(=O)Nc4c3ccc(Cl)c4C)[C@@H]2C1=O (some centres not stated)	71*	-0.13	-7	-6	1
CCOC(=O)c1ccc(NC(=O)c2cc3ccccc3o2)cc1	63*	x	-9	-10	-1
Cc1ccc2nc(-c3ccc(NS(=O)(=O)c4ccccc4)cc3)sc2c1	-47	0.24	-31	0	3
Clc1ccc(CNC2CCCC2)c(Cl)c1	-20	-0.07	-23	-14	0
Cc1ccccc1N=Cc1cccc(O)c1O	0	0.91	97*	-11	0
CC(NC(=O)COC(=O)C1=COCCO1)C12CC3CC(CC(C3)C1)C2 (configuration not stated)	x	-0.77	x	x	1
CC(C)Cn1c(-c2cccs2)nc2nc3ccccc3nc21	x	-0.18	-31	-20	0
O=C(NCc1cccnc1)c1cccn2c(=O)c3sccc3nc12	x	-0.46	-27	-13	0
CN1C(=O)C2(N=c3ccccc3=N2)c2ccccc21	-23	0.89	57*	-35	1
NNC(=O)c1cccc(COc2ccc3c(c2)CCC3)c1	-75	0.02	51*	-5	-1
Cc1occc1C(=O)Nc1nnc(-c2cccs2)s1	x	-0.56	x	x	4
COc1ccccc1NC(=O)CSc1nnc(-c2ccco2)n1Cc1ccco1	-8	-1.3	-15	-7	2
O=[N+]([O-])c1cccc(-c2nc(-c3ccccc3)c(-c3cccs3)[nH]2)c1	13	-0.11	-56	-12	8.5*
O=C(CSc1nnnn1-c1cccc2ccccc12)NC(C(=O)O)(c1ccccc1)c1ccccc1	x	x	x	x	8.8*
COc1ccc(-c2csc(NC(=O)C3COc4ccccc4O3)n2)cc1OC (configuration not stated)	x	0.19	x	x	10*
Cc1ccc(C(=O)c2c(C)oc3c2C(=O)C(=O)c2ccccc2-3)cc1	-11	-1.3	70*	-11	0
CCc1[nH]nc2c1C(c1ccc(Br)s1)C(C#N)=C(N)O2 (configuration not stated)	-34	-0.59	-26	58*	0
SMILES	INS promoter inh	Insulin prom up	BB579 growth dn	Yeast life ext	RAM network inh
Cc1cccc(OCCC(=O)Nc2ccc(S(=O)(=O)N3CCCC3)cc2)c1	7	0.8	-23	-7	4
Cn1nnnc1SCCNCC#Cc1ccccc1	9	x	-14	114*	1
Cc1ccc(C(=O)Oc2ccc(Cl)c3cccnc23)cc1[N+](=O)[O-]	-53	0.64	68*	-28	1
COc1ccc([C@H]2[C@H](C(=O)C(C)(C)C)N3N=Cc4ccccc4C3C23C(=O)OC(C)(C)OC3=O)cc1 (some centres not stated)	13	-0.07	7	36*	2
CC(C)C(=O)NC(c1cccs1)c1cc([N+](=O)[O-])c2cccnc2c1O (configuration not stated)	x	0.16	1	-13	-2
COc1cc(S(=O)(=O)N(Cc2ccc(C)cc2)Cc2ccco2)ccc1-n1cnnn1	-6	x	-47	-5	9.0*
CC(C)CN=Cc1c(O)c([N+](=O)[O-])cc2oc3c(c12)CCCC3	x	1.4	68*	21	4
COc1ccc(C(=O)/C=C/c2cc(OC)c(O)c(OC)c2)c(F)c1	-20	x	-27	-4	-1
CCNc1nc(NCC)nc(SCCOC(=O)Nc2ccc(Cl)cc2Cl)n1	-29	-0.21	-18	-3	10*
O=C(NCCCn1ccnc1)c1cc([N+](=O)[O-])cc([N+](=O)[O-])c1	73*	0.27	-35	0	4
Cc1cc(C(=O)COC(=O)c2ccc[nH]c2=O)c(C)n1-c1ccc(Br)cc1	-39	x	91*	-7	0
O=C(Nc1cccc(NC(=O)c2ncn[nH]2)c1)c1cccc(Cl)c1	23	-0.63	x	x	4
O=C(Nc1cccc(F)c1)c1cc(S(=O)(=O)NCCC2=CCCCC2)ccc1F	x	-0.67	-42	2	11*
COc1ccc(Cl)cc1-c1nc(-c2ccc(NC(=O)c3ccncc3)cc2)no1	-29	x	x	x	x
COC(=O)c1sc2ncccc2c1OCc1c(Cl)cccc1Cl	x	-0.52	-13	-15	3
COc1ccc(-c2[nH]ncc2C=O)cc1	60*	-0.23	-11	-2	1
COc1cc(/C=C2\C(=O)ON=C2c2ccccc2)cc(Cl)c1O	x	-0.52	x	x	-1
CCOc1ccc2c(c1)-c1c(ssc1=S)C(C)(C)N2C	-50	-0.43	-9	39*	8.8*
CSC1=N/C(=C\c2cccnc2)C(=O)N1c1ccccc1	x	-0.15	-25	-8	-1
CC1CCC(C(C)C)C(OC(=O)CSc2n[nH]c(=O)[nH]c2=O)C1 (configuration not stated)	30	-1.4	-47	48*	2
COCCCN1C(=O)C(O)=C(C(=O)c2ccco2)C1c1ccc(Br)cc1 (configuration not stated)	13	0.32	-39	-24	9.1*
CCC(=O)Nc1ccccc1C(=O)OCC(=O)c1ccc2ccccc2c1	27	-0.1	-69	-10	10*
O=C(CN1C(=O)C2CC=CCC2C1=O)Nc1ccc(S(=O)(=O)Nc2nccs2)cc1 (configuration not stated)	x	0.27	x	x	x
O=C(O)c1ccc(S(=O)(=O)N(Cc2cccs2)CC2CCCO2)cc1 (configuration not stated)	x	1.1	x	x	x
N/C(Cc1ccc([N+](=O)[O-])cc1)=N\OC(=O)c1ccc(Br)o1	71*	-0.25	-26	2	1
CC(C)NS(=O)(=O)c1ccc(NC(=O)CCc2ccccc2)cc1	14	0.3	-2	-12	0
COc1ccc(OC)c(S(=O)(=O)NC(N)=NCCc2ccccc2OC)c1	-31	0.43	x	x	0
CCc1cccc(C)c1NC(=S)NCc1ccc2[nH]c(C)cc2c1	71*	-0.25	54*	-2	5
COc1ccc(C=O)cc1COc1ccccc1F	-12	0.24	-10	2	1
O=C(NCc1ccccc1)C1=C[C@@H](c2ccccc2)C[C@@H](OCc2ccc(CO)cc2)O1	x	-1.2	x	x	8
